ChEMBL document CHEMBL3997837, “Potent covalent inhibitors of bacterial urease identified by activity-reactivity profiling” (Bioorg Med Chem Lett, 2017)
Structures can show the parent of a compound that is named as a salt. Calls of active or inactive are those of the source. No cut-off for these calls is given here.

What was measured:
[1] = Inhibition of Sporosarcina pasteurii CCM 2056 urease assessed as reduction in ammonia production using urea as substrate measured for 120 mins by phenol-hypochlorite method
[2] = system: Sporosarcina pasteurii; experiment: Time-dependent Sporosarcina pasteurii CCM 2056 urease assessed as reduction in ammonia production using urea as substrate by phenol-hypochlorite method
[3] = system: Sporosarcina pasteurii; experiment: Competitive inhibition of Sporosarcina pasteurii CCM 2056 urease assessed as reduction in ammonia production preincubated with enzyme followed by addition of varying levels of urea as substrate measured for 120 mins by Lineweaver-Burk plot analysis
[4] = system: Sporosarcina pasteurii; experiment: Reversible inhibition of Sporosarcina pasteurii CCM 2056 urease assessed as reduction in ammonia production by measuring recovery of enzyme activity at 10 times IC50 preincubated for 60 mins followed by 100-fold dilution in to PBS containing urea as substrate by Berthelot colorimetric assay relative to control; parameters: Activity: scale not given: the % may be the effect or the level left
[5] = Inhibition of Sporosarcina pasteurii CCM 2056 urease assessed as reduction in ammonia production by measuring initial state enzyme-inhibitor complex using urea as substrate measured for 120 mins by phenol-hypochlorite method
[6] = Inhibition of Sporosarcina pasteurii CCM 2056 urease assessed as reduction in ammonia production by measuring steady state enzyme-inhibitor complex using urea as substrate measured for 120 mins by phenol-hypochlorite method
[7] = system: BALB/3T3; experiment: Cytotoxicity against mouse BALB/3T3 cells assessed as reduction in cell proliferation after 72 hrs by SRB assay; assay type: cell-based; conditions: balb/3t3, 72 h
How it was run: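 Mouse BALB/3T3 fibroblasts were scored by SRB assay, with cytotoxicity given as LC50 values.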

[8] = Glutathione reactivity in pH 7.4 PBS measured after 6 to 36 hrs in presence of 1.375 mmol GSH by DTNB reagent based spectrophotometric method
How it was run: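 Glutathione served as a model reactive-thiol compound. Unreacted GSH was quantified spectrophotometrically by a modified Ellman method, and reaction progress was followed over time up to 36 h.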

[9] = Cytotoxicity against mouse BALB/3T3 cells assessed as inhibition of cell proliferation at 100 uM after 72 hrs by SRB assay relative to control; assay type: cell-based
How it was run: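 Mouse BALB/3T3 cells were tested by SRB assay at a single concentration of 100, with the result given as percent inhibition of proliferation.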

[10] = Glutathione reactivity up to 15 mins in presence of 10 mM GSH by 1H NMR analysis
[11] = Inhibition of Proteus mirabilis 543 urease at pH 5.5 assessed as reduction in ammonia production using urea as substrate measured after 15 mins by NaOH-hypochlorite method
How it was run: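 Intact Proteus mirabilis cells were tested at pH 5.5, matching physiological urine, with 5 mM urea. Inhibitors were added without preincubation, and IC50 was determined.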

[12] = Inhibition of Proteus mirabilis 543 urease at pH 5.5 assessed as reduction in ammonia production using urea as substrate preincubated for 120 mins followed by substrate addition measured after 15 mins by NaOH-hypochlorite method
How it was run: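 Intact Proteus mirabilis cells were preincubated with inhibitors in PBS for 2 h, then tested at pH 5.5, matching urine acidity, with 5 mM urea. IC50 was determined.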

[13] = system: Proteus mirabilis; experiment: Inhibition of Proteus mirabilis 543 urease at pH 5.5 assessed as reduction in ammonia production using urea as substrate followed by substrate addition by NaOH-hypochlorite method; conditions: TDE = time-dependent effect

Row | Structure (SMILES) | Ki ([1]; read-out: Ki) [µM] | TDI [2] | mode of inhibition [3] | Activity [4] [%] | Ki ([5]; read-out: Ki) [µM] | Ki ([6]; read-out: Ki) [µM] | also measured
1 | C#CC(=O)OC | 46 | Active | Active | 41.5 | 804 | 50.5 | 
2 | CCOC(=O)C#Cc1ccccc1 | 52.3 | Active | Active | 44.7 | 814 | 47.1 | 
3 | N#C/C=C/C1=CC(=O)CCC1 | 0.784 | Active | Active | 27.2 | 55.1 | 0.931 | 
4 | CC(C)OC(=O)/C=C/C(=O)OC(C)C | 42.4 | Active | Active | 41.2 | 678 | 38.6 | 
5 | O=C1C=CCC1 | 0.291 | Active | Active | 15.3 | 11.2 | 0.232 | LC50 [7]: 86.5 µM; K [8]: 0.487 M⁻¹ s⁻¹; log K [8]: 1.5
6 | COC(=O)/C=C/C(=O)OC [DIMETHYL FUMARATE] | 21.3 | Active | Active | 36.8 | 311 | 21.7 | LC50 [7]: 39.7 µM; Drug metabolism [10]: Metabolite detected; K [8]: 2.62 M⁻¹ s⁻¹; log K [8]: 2.2
7 | O=C(O)/C=C\C(=O)O [MALEIC ACID] |  |  |  |  |  |  | Ki [1]: Not Active; inhibition [4]: inactive; Ki [5]: Not Active; Ki [6]: Not Active
8 | C=C=CC(=O)NCc1ccccc1 |  |  |  |  |  |  | Ki [1]: Not Active; inhibition [4]: inactive; Ki [5]: Not Active; Ki [6]: Not Active
9 | CCCCOC(=O)/C=C/C(=O)OCCCC | 53.7 | Active | Active | 45.1 | 847 | 66.7 | 
10 | COC(=O)/C=C/C1=CC(=O)CCC1 | 0.694 | Active | Active | 23.6 | 46.5 | 0.766 | K [8]: 0.0703 M⁻¹ s⁻¹; log K [8]: 0.63
11 | CCOC(=O)C#CC(=O)OCC | 0.0102 | Active | Active | 8.8 | 0.852 | 0.00744 | 
12 | O=C1C=C(/C=C/C(=O)c2ccccc2)CCC1 | 0.592 | Active | Active | 21.5 | 26.8 | 0.493 | 
13 | O=C1C=CCCC1 | 0.766 | Active | Active | 27.2 | 22.8 | 0.267 | inhibition at 72 h, 100 µM [9]: 29.8%; K [8]: 0.37 M⁻¹ s⁻¹; log K [8]: 1.35
14 | CC#CC(=O)O | 109 | Active | Active | 47.4 | 1130 | 97.5 | 
15 | COC(=O)/C=C/C1=CC(=O)CC1 | 0.285 | Active | Active | 16.7 | 16.7 | 0.316 | inhibition at 72 h, 100 µM [9]: 35.2%; K [8]: 0.166 M⁻¹ s⁻¹; log K [8]: 0.998
16 | CCOC(=O)/C=C/c1ccccc1 [ETHYL CINNAMATE] |  |  |  |  |  |  | Ki [1]: Not Active; inhibition at 72 h, 100 µM [9]: 29.1%; inhibition [4]: inactive; IC50 [11]: Not Active; IC50 [12]: Not Active; Ki [5]: Not Active; Ki [6]: Not Active; K [8]: 1.21e-05 M⁻¹ s⁻¹; log K [8]: -3.14; inhibition [13]: Tde
17 | CC(=O)NO [ACETOHYDROXAMIC ACID] | 3.3 |  |  | 29.1 |  |  | IC50 ([11]; read-out: IC50): 169 µM; IC50 ([12]; read-out: IC50): 91.4 µM
18 | COC(=O)/C=C\C(=O)OC [DIMETHYL MALEATE] |  |  |  |  |  |  | Ki [1]: Not Active; inhibition [4]: inactive; Ki [5]: Not Active; Ki [6]: Not Active
19 | CCOC(=O)/C=C/C(=O)O [ETHYL FUMARATE] | 52.4 | Active | Active | 45.6 | 888 | 59.1 | 
20 | O=C(O)/C=C(\CC(=O)O)C(=O)O [ACONITIC ACID] | 6.13 | Active | Active | 33.8 |  |  | 
21 | CCOC(=O)/C=C/c1ccc(C)cc1 |  |  |  |  |  |  | Ki [1]: Not Active; inhibition [4]: inactive; Ki [5]: Not Active; Ki [6]: Not Active
22 | CCOC(=O)/C=C/C(=O)OC(C)(C)C | 22.1 | Active | Active | 39.3 | 425 | 25.7 | 
23 | CCOC(=O)/C=C/C(=O)c1ccccc1 | 3.96 | Active | Active | 30.2 | 29.2 | 1.21 | LC50 [7]: 24.5 µM; K [8]: 2.18 M⁻¹ s⁻¹; log K [8]: 2.12
24 | COC(=O)C#CC(=O)OC | 0.00977 | Active | Active | 9.2 | 0.973 | 0.0124 | LC50 [7]: 29.8 µM; Drug metabolism [10]: Metabolite detected; K [8]: 6.47 M⁻¹ s⁻¹; log K [8]: 2.59

Further lines, with some results ahead:

Row | Ki ([1]; read-out: Ki) [µM] | TDI [2] | mode of inhibition [3] | Activity [4] [%] | Ki ([5]; read-out: Ki) [µM] | Ki ([6]; read-out: Ki) [µM] | Structure (SMILES) | also measured
25 | 5.21 | Active | Active | 31.5 |  |  | COC(=O)/C=C(\CC(=O)OC)C(=O)OC | 
26 | 11.9 | Active | Active | 35.8 | 323 | 15.7 | O=C(O)/C=C/c1ccc([N+](=O)[O-])cc1 | 
27 | 0.0928 | Active | Active | 8.9 | 32.8 | 0.113 | CCOC(=O)/C=C/C(=O)C(=O)OCC | 
28 | 2.52 | Active | Active | 29.1 | 162 | 2.27 | C=C=CC(=O)OCC | 
29 |  |  | Active |  |  |  | CCOC(=O)/C=C/c1ccc([N+](=O)[O-])cc1 | Ki [1]: Not Active; inhibition [4]: inactive; Ki [5]: Not Active; Ki [6]: Not Active
30 | 17.8 | Active | Active | 38.1 | 189 | 19.5 | O=C(O)/C=C/C1=CC(=O)CCC1 | 
31 | 6.36 | Active | Active | 32.7 | 77.1 | 6.64 | Cc1ccc(C(=O)/C=C/C(=O)O)cc1 | inhibition at 72 h, 100 µM [9]: 31.3%; K [8]: 0.333 M⁻¹ s⁻¹; log K [8]: 1.3
32 | 44.4 | Active | Active | 40.9 | 729 | 43.5 | C#CC(=O)O [PROPIOLIC ACID] | 
33 | 11.1 | Active | Active | 34.3 | 21.7 | 12 | CCOC(=O)/C=C/C(=O)OCC | 
34 | 21.2 | Active | Active | 38.8 | 205 | 21.3 | CC(=O)/C=C/C1=CC(=O)CCC1 | 
35 | 34.2 | Active | Active | 39.9 | 633 | 32.2 | Cc1ccc(/C=C/C(=O)O)cc1 | 
36 | 64.2 | Active | Active | 46 | 907 | 59.2 | CCC(C)OC(=O)/C=C/C(=O)OC(C)CC (configuration not stated) | 
37 | 37.1 | Active | Active | 39.2 | 584 | 40.3 | O=C(O)C#Cc1ccccc1 | 
38 | 126 | Active | Active | 47.3 | 1270 | 117 | CC#CC(=O)OCC | 
